Data published in ChEMBL document CHEMBL1159118, “The effect of backbone cyclization on PK/PD properties of bioactive peptide-peptoid hybrids: the melanocortin agonist paradigm” (Bioorg Med Chem, 2010).
Numbered stars: 1 amine (or outer) side, 2 acyl side, 3 side chain; on linkers, the order of the positions; unused ones are H or OH. Bridge positions count the residues as written; N and C are the ends. Square brackets hold non-standard residues; d marks the D form. Peptide text beside a SMILES is read from it. N(2-Aminoethyl)Gly = O=C(CN(CCN[*:3])[*:1])[*:2]; Adipoyl = O=C(CCCCC(=O)[*:2])[*:1]; Glutaryl = O=C(CCCC(=O)[*:2])[*:1]; Suc = O=C(CCC(=O)[*:2])[*:1]; Nphe = O=C(O)CNCc1ccccc1

Tests used:
Melanocortin receptor 4 = Melanocortin receptor 4 (Mus musculus, UniProt P56450); assay: Agonist activity at mouse MC4R expressed in HEK293 cells by beta-galactosidase reporter gene assay; type: functional, cell-based
Melanocortin receptor 5 = Melanocortin receptor 5 (Mus musculus, UniProt P41149); assay: Agonist activity at mouse MC5R expressed in HEK293 cells by beta-galactosidase reporter gene assay; type: functional, cell-based
Melanocortin receptor 3 = Melanocortin receptor 3 (Mus musculus, UniProt P33033); assay: Agonist activity at mouse MC3R expressed in HEK293 cells by beta-galactosidase reporter gene assay; type: functional, cell-based
[1] = (§1) Metabolic stability in rat serum assessed as drug degradation after 4 hrs; type: ADME, cell-free; details: read-out: Activity
[2] = Membrane binding affinity to synthetic dimyristoylphosphatidylcholine/polydiacetylene vesicles assessed as colorimetric response by colorimetric assay; design: concentration or dose not given beside the values
Method in brief: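 Peptide added from 0.4 mg/mL stock to vesicles (0.5 mM total lipids, 25 mM Tris-base pH 8), diluted with water; UV–vis absorbance at 640 and 500 nm; %CR = [(PB0 − PBI)/PB0] × 100, PB = Ablue/(Ablue + Ared); duplicates.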

[3] = Metabolic stability in Wistar rat brush border membrane vesicles assessed as drug degradation up to 90 mins by HPLC; type: ADME, cell membranes; details: read-out: Activity
Method in brief: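 Brush border membrane vesicles from duodenum, jejunum and upper ileum of male Wistar rats (200–250 g), Ca2+ precipitation, 13–18-fold marker-enzyme enrichment. Compound incubated with BBMVs at 37 °C for 90 min; duplicate samples at 0, 15, 30, 45, 60, 90 min, quenched 1:1 with ice-cold methanol, centrifuged, analysed by HPLC.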

[4] = molecular target: Melanocyte-stimulating hormone receptor (Mus musculus, UniProt Q01727); assay: Agonist activity at mouse MC1R expressed in HEK293 cells by beta-galactosidase reporter gene assay; type: functional, cell-based
Caco-2 = assay: Ratio of Papp for mannitol to Papp for drug in permeability across apical to basolateral side of human Caco-2 cells; type: ADME, cell-based
[5] = (§2) Metabolic stability in rat serum assessed as drug degradation after 1 hr; type: ADME, cell-free; details: read-out: Activity
Method in brief: (§3)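 Incubation in rat serum, sampled at 0, 1, 2 and 5 h; degradation relative to initial concentration.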

Serum [6] = assay: as §2; type: ADME, cell-free; details: 1 h; method in brief: as §3
Serum [7] = assay: as §1; type: ADME, cell-free; details: 4 h
Serum [8] = assay: Metabolic stability in rat serum assessed as drug remaining after 3 hrs; type: ADME, cell-free
[9] = molecular target: Melanocortin receptor 4 (Mus musculus) (UniProt P56450); assay: Agonist activity at mouse MC4R expressed in HEK293 cells at 100 uM by beta-galactosidase reporter gene assay relative to control; type: functional, cell-based
Method in brief: (§4)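 CRE/β-galactosidase reporter in HEK-293 cells stably expressing the mouse receptor; 6 h peptide exposure with 0.1 mM IBMX; ONPG read at OD 405 nm, normalized to protein content and forskolin (10–4 M) response; % stimulation at highest concentration tested, relative to control; ≥3 independent experiments.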

[10] = molecular target: Melanocortin receptor 3 (Mus musculus) (UniProt P33033); assay: Agonist activity at mouse MC3R expressed in HEK293 cells at 100 uM by beta-galactosidase reporter gene assay relative to control; type: functional, cell-based; method in brief: as §4
Melanocortin receptor 3 (Mus musculus), sequence (P33033 whole entry): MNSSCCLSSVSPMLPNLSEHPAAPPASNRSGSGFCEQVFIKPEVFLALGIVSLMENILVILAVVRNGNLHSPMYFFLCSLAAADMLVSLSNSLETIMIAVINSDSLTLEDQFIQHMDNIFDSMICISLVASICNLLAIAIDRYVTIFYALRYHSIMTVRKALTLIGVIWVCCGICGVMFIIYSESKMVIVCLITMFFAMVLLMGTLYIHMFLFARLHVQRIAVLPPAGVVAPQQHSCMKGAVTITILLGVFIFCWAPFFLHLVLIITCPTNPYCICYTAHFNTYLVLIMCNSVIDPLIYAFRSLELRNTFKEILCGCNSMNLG

Melanocyte-stimulating hormone receptor, sequence (Q01727 whole entry): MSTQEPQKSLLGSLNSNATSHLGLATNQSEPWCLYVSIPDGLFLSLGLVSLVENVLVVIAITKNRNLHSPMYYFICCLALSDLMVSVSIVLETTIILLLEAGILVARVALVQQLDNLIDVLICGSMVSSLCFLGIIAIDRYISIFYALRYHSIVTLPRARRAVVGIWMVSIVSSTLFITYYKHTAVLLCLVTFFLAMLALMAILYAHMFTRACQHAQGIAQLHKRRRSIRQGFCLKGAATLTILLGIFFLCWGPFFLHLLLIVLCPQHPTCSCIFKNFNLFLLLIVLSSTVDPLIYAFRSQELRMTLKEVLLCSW
Melanocortin receptor 3, sequence (P33033 whole entry): as the sequence (P33033 whole entry) above
Melanocortin receptor 5, sequence (P41149 whole entry): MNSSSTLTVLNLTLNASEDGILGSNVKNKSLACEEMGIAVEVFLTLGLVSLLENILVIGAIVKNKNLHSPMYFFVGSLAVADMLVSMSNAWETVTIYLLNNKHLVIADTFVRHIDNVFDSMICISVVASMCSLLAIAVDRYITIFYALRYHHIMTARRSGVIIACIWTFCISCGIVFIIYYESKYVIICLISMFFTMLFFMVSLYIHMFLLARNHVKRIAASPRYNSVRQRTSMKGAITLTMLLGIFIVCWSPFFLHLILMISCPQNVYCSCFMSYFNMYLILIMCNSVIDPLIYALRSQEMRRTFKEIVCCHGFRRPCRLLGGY
Melanocortin receptor 4, sequence (P56450 whole entry): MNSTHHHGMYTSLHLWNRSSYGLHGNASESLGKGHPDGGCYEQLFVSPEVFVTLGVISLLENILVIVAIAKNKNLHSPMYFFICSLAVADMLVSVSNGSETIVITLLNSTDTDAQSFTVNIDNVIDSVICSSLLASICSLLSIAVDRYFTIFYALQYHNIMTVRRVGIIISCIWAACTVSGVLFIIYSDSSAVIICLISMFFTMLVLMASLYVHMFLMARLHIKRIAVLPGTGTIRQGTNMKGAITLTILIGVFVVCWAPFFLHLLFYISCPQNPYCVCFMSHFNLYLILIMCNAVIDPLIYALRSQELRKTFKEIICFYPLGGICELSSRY
Melanocortin receptor 4 (Mus musculus), sequence (P56450 whole entry): as above

SMILES | EC50 (Melanocortin receptor 4) | EC50 (Melanocortin receptor 5) | EC50 (Melanocortin receptor 3) | Activity [2] | metabolised at 1.5 h [3] | EC50 [4] | other results
NC(=O)[C@H](Cc1c[nH]c2ccccc12)NC(=O)[C@H](CCCN=C(N)N)NC(=O)[C@@H](Cc1ccccc1)NC(=O)[C@@H](N)Cc1ccccc1 | 70.6 nM | 143 nM | 11900 nM |  |  | 503 nM | 
CC(=O)NCC(=O)N(CC(=O)N[C@H](Cc1ccccc1)C(=O)N[C@@H](CCCNC(=N)N)C(=O)N[C@@H](Cc1c[nH]c2ccccc12)C(=O)NCC(N)=O)Cc1ccccc1 | 9820 nM | 3430 nM | > 100 nM | 31% | 20% | 11800 nM | metabolised at 1 h [5]: 50%
N=C(N)NCCC[C@@H]1NC(=O)[C@@H](Cc2ccccc2)NC(=O)CN(Cc2ccccc2)C(=O)CCC(=O)NCCN(CC(N)=O)C(=O)[C@H](Cc2c[nH]c3ccccc23)NC1=O | 1370 nM | 1650 nM | > 100 nM | < 30% | 5% | 380 nM | Stability (Serum [6]): Stable; Activity (Serum [7]): Stable; Stability (Serum [8]): Stable
NC(=O)CN1CCNC(=O)CCCCC(=O)N[C@@H](Cc2ccccc2)C(=O)N(Cc2ccccc2)CC(=O)N[C@@H](CCCN=C(N)N)C(=O)N[C@@H](Cc2c[nH]c3ccccc23)C1=O (F[Nphe]RW[N(2-Aminoethyl)Gly]-NH2; linker N-5 via Adipoyl) | 3300 nM | 485 nM | > 100 nM |  | 5% | 1170 nM | 
NC(=O)CN1CCNC(=O)CCC(=O)N[C@@H](Cc2ccccc2)C(=O)N(Cc2ccccc2)CC(=O)N[C@@H](CCCN=C(N)N)C(=O)N[C@@H](Cc2c[nH]c3ccccc23)C1=O (F[Nphe]RW[N(2-Aminoethyl)Gly]-NH2; linker N-5 via Suc) | 3830 nM | 3960 nM | > 100 nM |  | 5% | 2810 nM | 
CC(=O)NCC(=O)N[C@@H](Cc1ccccc1)C(=O)N(CC(=O)N[C@@H](CCCNC(=N)N)C(=O)N[C@@H](Cc1c[nH]c2ccccc12)C(=O)NCC(N)=O)Cc1ccccc1 (HELM PEPTIDE1{[ac].G.F.[O=C(CN(Cc1ccccc1)[*:1])[*:2]].R.W.G.[am]}$$$$V2.0) | 8.8 nM | 16.2 nM | > 100 nM | < 30% | 20% | 220 nM | Stability (Serum [8]): Unstable
CC(=O)NCC(=O)N(CC(=O)N(CC(=O)N[C@@H](CCCNC(=N)N)C(=O)N[C@@H](Cc1c[nH]c2ccccc12)C(=O)NCC(N)=O)Cc1ccccc1)Cc1ccccc1 (HELM PEPTIDE1{[ac].G.[O=C(CN(Cc1ccccc1)[*:1])[*:2]].[O=C(CN(Cc1ccccc1)[*:1])[*:2]].R.W.G.[am]}$$$$V2.0) | 10.5 nM | 8.1 nM |  | < 30% | 20% | 240 nM | Activity [10]: 40%; Stability (Serum [8]): Unstable
NC(=O)CN1CCNC(=O)CCCCC(=O)N(Cc2ccccc2)CC(=O)N(Cc2ccccc2)CC(=O)N[C@@H](CCCN=C(N)N)C(=O)N[C@@H](Cc2c[nH]c3ccccc23)C1=O ([Nphe][Nphe]RW[N(2-Aminoethyl)Gly]-NH2; linker N-5 via Adipoyl) | 1700 nM | 320 nM | > 100 nM |  | 5% | 990 nM | 
N=C(N)NCCC[C@@H]1NC(=O)CN(Cc2ccccc2)C(=O)CN(Cc2ccccc2)C(=O)CCCCC(=O)NCCN(CC(N)=O)C(=O)[C@H](Cc2c[nH]c3ccccc23)NC1=O ([Nphe][Nphe]RW[N(2-Aminoethyl)Gly]-NH2; linker N-5 via Adipoyl) |  |  |  | < 30% |  |  | 
NC(=O)CN1CCNC(=O)CCCC(=O)N(Cc2ccccc2)CC(=O)N(Cc2ccccc2)CC(=O)N[C@@H](CCCN=C(N)N)C(=O)N[C@@H](Cc2c[nH]c3ccccc23)C1=O ([Nphe][Nphe]RW[N(2-Aminoethyl)Gly]-NH2; linker N-5 via Glutaryl) | 2250 nM | 350 nM | > 100 nM |  | 5% | 1680 nM | Ratio (Caco-2): 3
N=C(N)NCCC[C@@H]1NC(=O)CN(Cc2ccccc2)C(=O)CN(Cc2ccccc2)C(=O)CCCC(=O)NCCN(CC(N)=O)C(=O)[C@H](Cc2c[nH]c3ccccc23)NC1=O ([Nphe][Nphe]RW[N(2-Aminoethyl)Gly]-NH2; linker N-5 via Glutaryl) |  |  |  | < 30% |  |  | 
N=C(N)NCCC[C@@H]1NC(=O)CN(Cc2ccccc2)C(=O)CN(Cc2ccccc2)C(=O)CCC(=O)NCCN(CC(N)=O)C(=O)[C@H](Cc2c[nH]c3ccccc23)NC1=O ([Nphe][Nphe]RW[N(2-Aminoethyl)Gly]-NH2; linker N-5 via Suc) | 1960 nM | 2950 nM | > 100 nM | < 30% | 5% | 620 nM | 

Continued, in another order:

EC50 (Melanocortin receptor 4) | EC50 (Melanocortin receptor 5) | EC50 (Melanocortin receptor 3) | Activity [2] | metabolised at 1.5 h [3] | EC50 [4] | SMILES | other results
640 nM | 310 nM | > 100 nM | 89% | 5% | 220 nM | N=C(N)NCCC[C@@H]1NC(=O)[C@@H](Cc2ccccc2)NC(=O)CN(Cc2ccccc2)C(=O)CCCC(=O)NCCN(CC(N)=O)C(=O)[C@H](Cc2c[nH]c3ccccc23)NC1=O | metabolised at 4 h [1]: > 40%; Ratio (Caco-2): 3
49 nM | 8.1 nM | 7170 nM | 90% | 5% | 120 nM | N=C(N)NCCC[C@@H]1NC(=O)[C@@H](Cc2ccccc2)NC(=O)CN(Cc2ccccc2)C(=O)CCCCC(=O)NCCN(CC(N)=O)C(=O)[C@H](Cc2c[nH]c3ccccc23)NC1=O | metabolised at 4 h [1]: > 40%
 |  |  | < 30% |  |  | N=C(N)NCCC[C@@H]1NC(=O)CN(Cc2ccccc2)C(=O)[C@H](Cc2ccccc2)NC(=O)CCCCC(=O)NCCN(CC(N)=O)C(=O)[C@H](Cc2c[nH]c3ccccc23)NC1=O (F[Nphe]RW[N(2-Aminoethyl)Gly]-NH2; linker N-5 via Adipoyl) | 
 | 2320 nM | > 100 nM |  | 5% | 1000 nM | NC(=O)CN1CCNC(=O)CCCC(=O)N[C@@H](Cc2ccccc2)C(=O)N(Cc2ccccc2)CC(=O)N[C@@H](CCCN=C(N)N)C(=O)N[C@@H](Cc2c[nH]c3ccccc23)C1=O (F[Nphe]RW[N(2-Aminoethyl)Gly]-NH2; linker N-5 via Glutaryl) | 
 |  |  | < 30% |  |  | N=C(N)NCCC[C@@H]1NC(=O)CN(Cc2ccccc2)C(=O)[C@H](Cc2ccccc2)NC(=O)CCCC(=O)NCCN(CC(N)=O)C(=O)[C@H](Cc2c[nH]c3ccccc23)NC1=O (F[Nphe]RW[N(2-Aminoethyl)Gly]-NH2; linker N-5 via Glutaryl) | Activity [9]: 25%
 |  |  | < 30% |  |  | N=C(N)NCCC[C@@H]1NC(=O)CN(Cc2ccccc2)C(=O)[C@H](Cc2ccccc2)NC(=O)CCC(=O)NCCN(CC(N)=O)C(=O)[C@H](Cc2c[nH]c3ccccc23)NC1=O (F[Nphe]RW[N(2-Aminoethyl)Gly]-NH2; linker N-5 via Suc) | 
